Results on one compound are retold here after ChEMBL document CHEMBL5661979, “Pharmacological inhibition of BMK1 suppresses tumor growth through promyelocytic leukemia protein” (Cancer Cell, 2010).

Active and inactive are the calls of the source. The calls are words filed in the database; no cut-off is given here.

In data set [1] the target is Mitogen-activated protein kinase kinase kinase 4 (Homo sapiens, UniProt Q9Y6R4). The experiment in a line: Inhibition of MAP3K4 in human HeLa cells lysate at 2 uM pre incubated for 15 mins followed by ATP acyl phosphate probe addition and measured after 10 mins by LC-MS/MS analysis relative to control. It is filed as subcellular. Particulars: time 25.0 min.
Mitogen-activated protein kinase kinase kinase 4, sequence (Q9Y6R4 whole entry): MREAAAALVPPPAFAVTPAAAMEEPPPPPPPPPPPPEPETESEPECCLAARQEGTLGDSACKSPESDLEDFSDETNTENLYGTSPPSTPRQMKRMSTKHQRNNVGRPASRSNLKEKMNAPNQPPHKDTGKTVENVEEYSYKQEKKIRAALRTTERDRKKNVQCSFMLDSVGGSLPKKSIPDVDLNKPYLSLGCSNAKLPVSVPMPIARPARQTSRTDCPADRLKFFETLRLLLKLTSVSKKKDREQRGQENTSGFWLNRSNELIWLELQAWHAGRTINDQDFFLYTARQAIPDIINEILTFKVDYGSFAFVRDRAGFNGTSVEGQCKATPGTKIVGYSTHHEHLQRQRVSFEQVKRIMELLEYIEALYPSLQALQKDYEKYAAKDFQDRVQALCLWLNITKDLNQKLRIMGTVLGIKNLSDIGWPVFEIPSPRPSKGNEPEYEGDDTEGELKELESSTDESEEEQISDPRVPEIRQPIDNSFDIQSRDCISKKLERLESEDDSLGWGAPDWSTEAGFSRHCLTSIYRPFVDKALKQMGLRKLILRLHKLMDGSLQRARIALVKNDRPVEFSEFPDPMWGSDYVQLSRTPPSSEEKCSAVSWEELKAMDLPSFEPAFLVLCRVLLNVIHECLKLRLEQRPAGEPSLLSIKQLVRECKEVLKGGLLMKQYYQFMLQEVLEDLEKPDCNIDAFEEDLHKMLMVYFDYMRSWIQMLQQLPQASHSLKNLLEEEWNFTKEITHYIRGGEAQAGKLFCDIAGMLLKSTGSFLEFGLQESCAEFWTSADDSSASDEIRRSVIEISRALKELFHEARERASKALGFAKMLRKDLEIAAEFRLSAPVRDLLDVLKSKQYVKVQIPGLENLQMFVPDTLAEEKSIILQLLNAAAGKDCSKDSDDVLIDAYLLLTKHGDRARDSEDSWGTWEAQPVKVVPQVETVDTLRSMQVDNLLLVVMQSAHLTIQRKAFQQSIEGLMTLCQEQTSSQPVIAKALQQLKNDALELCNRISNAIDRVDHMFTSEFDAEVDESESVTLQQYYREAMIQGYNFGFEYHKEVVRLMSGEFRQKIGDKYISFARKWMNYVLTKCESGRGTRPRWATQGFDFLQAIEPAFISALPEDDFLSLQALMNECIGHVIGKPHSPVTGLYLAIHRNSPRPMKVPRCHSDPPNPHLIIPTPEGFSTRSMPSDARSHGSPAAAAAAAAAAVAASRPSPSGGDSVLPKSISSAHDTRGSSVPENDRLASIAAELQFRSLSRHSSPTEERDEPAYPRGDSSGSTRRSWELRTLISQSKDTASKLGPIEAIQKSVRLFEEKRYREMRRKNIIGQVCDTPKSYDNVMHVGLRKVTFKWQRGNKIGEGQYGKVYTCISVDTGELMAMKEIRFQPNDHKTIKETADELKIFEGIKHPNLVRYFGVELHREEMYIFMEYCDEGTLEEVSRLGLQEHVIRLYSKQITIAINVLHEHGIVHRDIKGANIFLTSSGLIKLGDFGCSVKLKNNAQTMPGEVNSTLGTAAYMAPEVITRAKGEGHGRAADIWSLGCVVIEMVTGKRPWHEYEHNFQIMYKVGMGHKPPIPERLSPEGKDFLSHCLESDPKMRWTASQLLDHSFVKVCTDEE
In data set [2] the target is Serine/threonine-protein kinase ATR (Homo sapiens, UniProt Q13535). Nature of the data set: Inhibition of ATR in human HeLa cells lysate at 50 uM pre incubated for 15 mins followed by ATP acyl phosphate probe addition and measured after 10 mins by LC-MS/MS analysis relative to control. Particulars: time 25.0 min. It is filed as subcellular. The procedure, abridged:
(§1)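 KiNativ-type profiling in HeLa lysate (5 mg/mL total protein). Lysate preincubated 15 min with inhibitor at 50, 10, 2, 0.8 or 0 μM, then ATP or ADP acylphosphate probe added (5 μM final) for 10 min. Reaction stopped with urea and analysed by targeted MS, using up to four fragment ions per kinase peptide-probe conjugate. % inhibition calculated against untreated lysate. Duplicate reactions.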

Data set [3] addresses T1, Mixed lineage kinase domain-like protein (Homo sapiens) (UniProt Q8NB16).
T1 sequence (whole entry): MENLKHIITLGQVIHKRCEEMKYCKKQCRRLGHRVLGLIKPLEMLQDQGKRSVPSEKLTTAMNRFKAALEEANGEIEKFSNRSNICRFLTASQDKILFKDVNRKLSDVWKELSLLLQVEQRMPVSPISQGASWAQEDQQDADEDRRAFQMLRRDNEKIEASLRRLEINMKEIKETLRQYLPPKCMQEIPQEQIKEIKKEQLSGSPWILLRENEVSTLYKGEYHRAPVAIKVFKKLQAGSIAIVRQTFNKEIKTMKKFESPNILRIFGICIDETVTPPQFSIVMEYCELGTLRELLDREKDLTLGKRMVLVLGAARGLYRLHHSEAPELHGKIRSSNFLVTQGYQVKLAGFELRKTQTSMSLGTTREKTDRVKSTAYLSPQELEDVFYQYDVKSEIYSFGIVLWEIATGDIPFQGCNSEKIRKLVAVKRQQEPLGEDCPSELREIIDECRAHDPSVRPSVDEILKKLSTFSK
The experiment in a line: Inhibition of MLKL in human HeLa cells lysate at 2 uM pre incubated for 15 mins followed by ADP acyl phosphate probe addition and measured after 10 mins by LC-MS/MS analysis relative to control. Type of data set: subcellular. Particulars: time 25.0 min.

The subject of the next data set is HeLa. The experiment in a line: Antitumor activity against human HeLa cells xenografted in NOD/SCID mouse assessed as decrease in BrdU incorporation in cell nuclei in tumor at 50 mg/kg, ip by fluorescence microscopic analysis. It is filed as functional, organism-based. The procedure, abridged: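 HeLa or LL/2 tumor sections from treated and control xenograft mice were stained with anti-BrdU antibody and DAPI and imaged by fluorescence microscopy. n = 6 mice, 9 slices.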
For orientation: In xenograft studies the graft and the host belong to different species.

Data set [4] addresses Cyclin-dependent kinase 7 (Homo sapiens, UniProt P50613). Nature of the data set: Inhibition of CDK7 in human HeLa cells lysate at 50 uM pre incubated for 15 mins followed by ATP acyl phosphate probe addition and measured after 10 mins by LC-MS/MS analysis relative to control. It is filed as subcellular. The settings on record: time 25.0 min. The procedure, abridged:
(§2)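 KiNativ profiling in HeLa lysate (5 mg/mL total protein). Lysate incubated 15 min with inhibitor at 50, 10, 2, 0.8 or 0 μM. ATP or ADP acylphosphate probe then added (5 μM final) and reacted 10 min. Reaction stopped with urea and analysed by targeted MS, using up to four fragment ions per kinase peptide-probe conjugate. % inhibition taken against untreated lysate. Run in duplicate.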

Data set [5] concerns the target Mitogen-activated protein kinase 3 (Homo sapiens, UniProt P27361). The experiment in a line: Inhibition of ERK1 in human HeLa cells lysate pre incubated for 15 mins followed by ATP acyl phosphate probe addition and measured after 10 mins by LC-MS/MS analysis. It is filed as subcellular.
Data set [6] concerns the target Dual specificity mitogen-activated protein kinase kinase; MEK1/2 (Homo sapiens, UniProt P36507+Q02750). Nature of the data set: Inhibition of MAP2K1/MAP2K2in human HeLa cells lysate at 10 uM pre incubated for 15 mins followed by ADP acyl phosphate probe addition and measured after 10 mins by LC-MS/MS analysis relative to control. The settings on record: time 25.0 min. Type of data set: subcellular.

Data set [7] can be described thus: Inhibition of MSK1/2 in human HeLa cells lysate pre incubated for 15 mins followed by ATP acyl phosphate probe addition and measured after 10 mins by LC-MS/MS analysis. It is filed as subcellular.
Data set [8] deals with 5'-AMP-activated protein kinase catalytic subunit alpha-1 (Homo sapiens, UniProt Q13131). Nature of the data set: Inhibition of AMPKalpha1 in human HeLa cells lysate pre incubated for 15 mins followed by ADP acyl phosphate probe addition and measured after 10 mins by LC-MS/MS analysis. Type of data set: subcellular. The procedure, abridged: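 HeLa cell lysates (5 mg/mL total protein) were preincubated with inhibitor at 0, 0.8, 2, 10 or 50 μM for 15 min. ATP or ADP acylphosphate probe was then added (5 μM final) for 10 min, and reactions were stopped with urea. Up to four fragment ions per kinase probe-peptide were quantified by targeted MS. % inhibition was taken relative to untreated lysate. Run in duplicate.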

The target of data set [9] is Serine/threonine-protein kinase Nek8 (Homo sapiens) (UniProt Q86SG6). The experiment in a line: Inhibition of NEK8 in human HeLa cells lysate at 2 uM pre incubated for 15 mins followed by ADP acyl phosphate probe addition and measured after 10 mins by LC-MS/MS analysis relative to control. It is filed as subcellular. Particulars: time 25.0 min.
Serine/threonine-protein kinase Nek8 (Homo sapiens), sequence (Q86SG6 whole entry): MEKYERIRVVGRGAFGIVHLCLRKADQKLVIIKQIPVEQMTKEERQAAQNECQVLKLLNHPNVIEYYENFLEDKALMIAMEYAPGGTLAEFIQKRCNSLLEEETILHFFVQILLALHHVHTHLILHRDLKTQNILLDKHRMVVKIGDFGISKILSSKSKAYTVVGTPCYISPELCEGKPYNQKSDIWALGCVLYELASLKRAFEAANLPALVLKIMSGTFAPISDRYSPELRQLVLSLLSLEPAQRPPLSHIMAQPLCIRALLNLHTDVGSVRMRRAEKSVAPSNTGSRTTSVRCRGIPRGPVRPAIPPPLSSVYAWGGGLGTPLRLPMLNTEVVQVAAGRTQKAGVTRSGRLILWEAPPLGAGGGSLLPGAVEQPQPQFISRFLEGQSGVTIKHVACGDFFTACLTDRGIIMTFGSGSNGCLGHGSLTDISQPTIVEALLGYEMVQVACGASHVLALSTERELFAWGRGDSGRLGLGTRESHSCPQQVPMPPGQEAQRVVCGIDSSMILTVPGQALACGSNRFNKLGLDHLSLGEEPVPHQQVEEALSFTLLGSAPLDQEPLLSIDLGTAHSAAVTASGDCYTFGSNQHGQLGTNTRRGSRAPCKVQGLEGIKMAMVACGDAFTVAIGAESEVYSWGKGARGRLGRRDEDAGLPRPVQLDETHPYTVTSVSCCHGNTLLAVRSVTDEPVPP
In data set [10] the target is MAP/microtubule affinity-regulating kinase 3 (Homo sapiens, UniProt P27448). Nature of the data set: Inhibition of MARK3 in human HeLa cells lysate pre incubated for 15 mins followed by ATP acyl phosphate probe addition and measured after 10 mins by LC-MS/MS analysis. Type of data set: subcellular.
Data set [11] can be described thus: Inhibition of HGK/MINK/TNIK in human HeLa cells lysate at 50 uM pre incubated for 15 mins followed by ATP acyl phosphate probe addition and measured after 10 mins by LC-MS/MS analysis relative to control. Particulars: 25 min, condition cancer.
The target in data set [12] is Calcium/calmodulin-dependent protein kinase type 1D (Homo sapiens, UniProt Q8IU85). Nature of the data set: Inhibition of CAMK1d in human HeLa cells lysate at 50 uM pre incubated for 15 mins followed by ADP acyl phosphate probe addition and measured after 10 mins by LC-MS/MS analysis relative to control. It is filed as subcellular. The settings on record: time 25.0 min. The procedure, abridged:
as §1

Data set [13] has as its target Cyclin-dependent kinase 9 (Homo sapiens, UniProt P50750). The experiment in a line: Inhibition of CDK9 in human HeLa cells lysate pre incubated for 15 mins followed by ATP acyl phosphate probe addition and measured after 10 mins by LC-MS/MS analysis. Type of data set: subcellular. Put shortly: as §2
Data set [14] deals with Serine/threonine-protein kinase Nek1 (Homo sapiens) (UniProt Q96PY6). The experiment in a line: Inhibition of NEK1 in human HeLa cells lysate at 50 uM pre incubated for 15 mins followed by ATP acyl phosphate probe addition and measured after 10 mins by LC-MS/MS analysis relative to control. It is filed as subcellular. Particulars: time 25.0 min.
Data set [15] in a line: Inhibition of HGK/MINK/TNIK in human HeLa cells lysate pre incubated for 15 mins followed by ADP acyl phosphate probe addition and measured after 10 mins by LC-MS/MS analysis. Type of data set: subcellular.
Data set [16] in a line: Cardiotoxicity in C57Bl/6 mouse assessed as vasculature instability in heart at 50 mg/kg, ip for 14 days by TUNEL assay. It is filed as toxicity, organism-based. Particulars: in vivo, 336 h, time 14 day. The procedure, abridged:
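Mice were dosed i.p. at 50 mg/kg over 14 days. Heart sections from treated and control mice were stained by immunofluorescence for CD31 and by TUNEL, with DNase-treated sections as the TUNEL positive control.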

Mitogen-activated protein kinase 3, sequence (P27361 whole entry): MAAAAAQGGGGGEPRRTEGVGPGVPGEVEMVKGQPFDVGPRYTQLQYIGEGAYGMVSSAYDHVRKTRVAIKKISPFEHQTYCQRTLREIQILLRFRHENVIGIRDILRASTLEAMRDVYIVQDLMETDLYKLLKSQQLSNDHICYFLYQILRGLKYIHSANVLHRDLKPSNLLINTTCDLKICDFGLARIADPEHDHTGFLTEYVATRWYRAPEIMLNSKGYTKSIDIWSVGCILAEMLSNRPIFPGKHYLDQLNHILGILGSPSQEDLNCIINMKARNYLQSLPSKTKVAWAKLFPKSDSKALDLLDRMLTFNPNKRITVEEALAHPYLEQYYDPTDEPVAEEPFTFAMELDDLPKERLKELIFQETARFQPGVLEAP
Calcium/calmodulin-dependent protein kinase type 1D, sequence (Q8IU85 whole entry, looked up): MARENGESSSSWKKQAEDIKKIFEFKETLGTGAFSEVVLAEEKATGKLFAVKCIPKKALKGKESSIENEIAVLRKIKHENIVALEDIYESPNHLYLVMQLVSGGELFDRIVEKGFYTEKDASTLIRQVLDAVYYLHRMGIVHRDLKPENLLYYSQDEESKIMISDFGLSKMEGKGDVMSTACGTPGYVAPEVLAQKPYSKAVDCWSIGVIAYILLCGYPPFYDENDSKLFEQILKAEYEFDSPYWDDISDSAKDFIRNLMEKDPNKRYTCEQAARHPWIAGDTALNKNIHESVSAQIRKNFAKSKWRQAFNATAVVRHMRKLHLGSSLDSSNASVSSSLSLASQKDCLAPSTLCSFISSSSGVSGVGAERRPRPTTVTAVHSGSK
Dual specificity mitogen-activated protein kinase kinase; MEK1/2, sequence (P36507 whole entry, looked up): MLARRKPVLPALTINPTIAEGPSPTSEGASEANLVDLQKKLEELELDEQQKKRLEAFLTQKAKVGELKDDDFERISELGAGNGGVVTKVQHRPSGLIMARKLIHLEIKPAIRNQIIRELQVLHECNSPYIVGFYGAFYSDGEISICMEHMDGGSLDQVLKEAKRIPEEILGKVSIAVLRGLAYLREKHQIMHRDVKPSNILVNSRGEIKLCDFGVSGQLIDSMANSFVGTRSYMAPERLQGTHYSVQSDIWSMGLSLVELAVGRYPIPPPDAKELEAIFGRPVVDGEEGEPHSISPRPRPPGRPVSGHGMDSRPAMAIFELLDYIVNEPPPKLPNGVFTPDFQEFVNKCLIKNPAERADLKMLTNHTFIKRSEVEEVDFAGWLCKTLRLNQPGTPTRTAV
Dual specificity mitogen-activated protein kinase kinase; MEK1/2, sequence (Q02750 whole entry, looked up): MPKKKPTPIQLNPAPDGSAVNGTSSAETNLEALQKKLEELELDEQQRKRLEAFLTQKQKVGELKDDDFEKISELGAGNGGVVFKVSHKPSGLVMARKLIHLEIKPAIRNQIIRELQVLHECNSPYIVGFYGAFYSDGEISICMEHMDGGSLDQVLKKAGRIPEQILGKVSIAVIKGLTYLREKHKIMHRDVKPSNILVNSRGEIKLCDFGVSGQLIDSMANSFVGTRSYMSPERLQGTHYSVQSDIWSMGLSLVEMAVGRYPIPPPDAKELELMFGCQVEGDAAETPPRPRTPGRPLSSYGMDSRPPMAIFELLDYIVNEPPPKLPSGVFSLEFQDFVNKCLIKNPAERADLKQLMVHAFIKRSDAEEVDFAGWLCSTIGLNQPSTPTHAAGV
Cyclin-dependent kinase 7, sequence (P50613 whole entry, the tested form may be a part): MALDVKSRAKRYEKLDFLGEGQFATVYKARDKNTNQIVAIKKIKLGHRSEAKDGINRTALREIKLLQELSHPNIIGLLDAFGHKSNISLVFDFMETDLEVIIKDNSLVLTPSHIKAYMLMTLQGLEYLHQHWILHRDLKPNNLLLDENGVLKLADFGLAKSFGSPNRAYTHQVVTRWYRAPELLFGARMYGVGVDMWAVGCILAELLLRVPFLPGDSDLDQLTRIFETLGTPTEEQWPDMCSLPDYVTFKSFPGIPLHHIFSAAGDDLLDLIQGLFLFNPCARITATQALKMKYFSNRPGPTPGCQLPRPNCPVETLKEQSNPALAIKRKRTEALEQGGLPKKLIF
Cyclin-dependent kinase 9, sequence (P50750 whole entry): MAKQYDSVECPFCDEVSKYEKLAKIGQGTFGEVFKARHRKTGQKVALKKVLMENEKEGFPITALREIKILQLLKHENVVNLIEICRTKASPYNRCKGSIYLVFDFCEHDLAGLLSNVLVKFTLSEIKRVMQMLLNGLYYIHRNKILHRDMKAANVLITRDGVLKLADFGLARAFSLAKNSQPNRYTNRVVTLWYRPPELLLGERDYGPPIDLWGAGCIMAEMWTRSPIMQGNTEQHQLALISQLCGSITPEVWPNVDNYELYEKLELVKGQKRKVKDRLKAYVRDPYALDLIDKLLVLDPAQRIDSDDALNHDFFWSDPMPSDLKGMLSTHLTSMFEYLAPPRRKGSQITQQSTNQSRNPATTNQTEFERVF

Usually inhibition stands for the change of the read-out against control, counted positive when it falls. As a reminder, the IC50 is the midpoint of a concentration-inhibition curve. The low end stands for higher potency, the high end for lower potency. On to `CCOc1cc(N2CCC(O)CC2)ccc1Nc1ncc2c(n1)N(C)c1ccccc1C(=O)N2C`, for which the inhibition in [1] was -8.8%; in data set [2], 13.9%; in data set [3], 35.6%; in data set [4], -0.5%; in data set [6], -2.3%; in data set [9] it was 30.2%. The results for the inhibition in [12] and in data set [14] were -1.9% and -3.8%, respectively. Also, the outcome in the data set with HeLa was Active. Besides, the IC50 in data set [5], in data set [7], in [8], in [10], in data set [13] and in data set [15] was more than 50 µM each time. Further, the inhibition at 50 µM in data set [11] is -2.6%. In addition, in data set [16], the Activity result is given as “Non-Toxic”.
